Laboratory results taken from ChEMBL document CHEMBL2150901, “Synthesis and biological activity of tricyclic cycloalkylimidazo-, pyrimido- and diazepinopurinediones” (Eur J Med Chem, 2011).
Calls of active or inactive are those of the source. The calls are words filed in the database; no cut-off is given here.

What was measured:
Mus musculus [1] = test: Anticonvulsant activity in F1 albino mouse assessed as protection against maximal electroshock-induced seizures at 300 mg/kg, ip after 0.25 hrs; assay type: functional, organism-based; parameters: dose 300 mg/kg
Summary of the method: (§1)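 Male albino F-1 mice (18–25 g), groups of 1–5 (rotorod 2–8). Compound given ip as a suspension in 0.5% methylcellulose at 30, 100 and 300 mg/kg. Seizures by maximal electroshock or subcutaneous pentylenetetrazole; neurotoxicity by rotorod. Read at 0.5 and 4 h, with some at 0.25, 1 and 2 h. Value is the minimum active dose, with protected (or toxic)/tested animals.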

Mus musculus [2] = test: Anticonvulsant activity in F1 albino mouse assessed as protection against maximal electroshock-induced seizures at 300 mg/kg, ip after 0.5 hrs; assay type: functional, organism-based; parameters: dose 300 mg/kg; summary of the method: as §1
Mus musculus [3] = test: Anticonvulsant activity in F1 albino mouse assessed as protection against maximal electroshock-induced seizures at 300 mg/kg, ip after 1 hr; assay type: functional, organism-based; parameters: dose 300 mg/kg; summary of the method: as §1
Mus musculus [4] = test: Anticonvulsant activity in F1 albino mouse assessed as protection against maximal electroshock-induced seizures at 300 mg/kg, ip after 4 hrs; assay type: functional, organism-based; parameters: dose 300 mg/kg; summary of the method: as §1
Mus musculus [5] = test: Anticonvulsant activity in F1 albino mouse assessed as protection against subcutaneous pentylenetetrazole-induced seizures at 100 mg/kg, ip after 0.25 hrs; assay type: functional, organism-based; parameters: dose 100 mg/kg; summary of the method: as §1
Mus musculus [6] = test: Anticonvulsant activity in F1 albino mouse assessed as protection against subcutaneous pentylenetetrazole-induced seizures at 300 mg/kg, ip after 0.5 hrs; assay type: functional, organism-based; parameters: dose 300 mg/kg; summary of the method: as §1
Mus musculus [7] = test: Anticonvulsant activity in F1 albino mouse assessed as protection against subcutaneous pentylenetetrazole-induced seizures at 100 mg/kg, ip after 1 hr; assay type: functional, organism-based; parameters: dose 100 mg/kg; summary of the method: as §1
Mus musculus [8] = test: Anticonvulsant activity in F1 albino mouse assessed as protection against subcutaneous pentylenetetrazole-induced seizures at 300 mg/kg, ip after 4 hrs; assay type: functional, organism-based; parameters: dose 300 mg/kg; summary of the method: as §1
Mus musculus [9] = test: Neurotoxicity in F1 albino mouse assessed as minimal motor impairment at 300 mg/kg, ip after 0.25 hrs by rotorod test; assay type: toxicity, organism-based; parameters: dose 300 mg/kg, route intraperitoneal; conditions: in vivo; summary of the method: as §1
Mus musculus [10] = test: Neurotoxicity in F1 albino mouse assessed as minimal motor impairment at 300 mg/kg, ip after 0.5 hrs by rotorod test; assay type: toxicity, organism-based; parameters: dose 300 mg/kg, route intraperitoneal; conditions: in vivo; summary of the method: as §1
Mus musculus [11] = test: Neurotoxicity in F1 albino mouse assessed as minimal motor impairment at 300 mg/kg, ip after 1 hr by rotorod test; assay type: toxicity, organism-based; parameters: dose 300 mg/kg, route intraperitoneal; conditions: in vivo; summary of the method: as §1
Mus musculus [12] = test: Neurotoxicity in F1 albino mouse assessed as minimal motor impairment at 300 mg/kg, ip after 4 hrs by rotorod test; assay type: toxicity, organism-based; parameters: dose 300 mg/kg, route intraperitoneal; conditions: in vivo; summary of the method: as §1
Rattus norvegicus [13] = test: Anticonvulsant activity in Sprague-Dawley albino rat assessed as protection against maximal electroshock-induced seizures at 30 mg/kg, po after 0.5 hrs; assay type: functional, organism-based; parameters: dose 30 mg/kg
Summary of the method: (§2)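 Male Sprague-Dawley albino rats (100–150 g), groups of 4. Oral suspension in 0.5% methylcellulose/water. Protection assessed by maximal electroshock or subcutaneous pentylenetetrazole; motor impairment by rotorod. Time points 0.25–4 h. Value is protected (or toxic)/tested animals.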

Rattus norvegicus [14] = test: Anticonvulsant activity in Sprague-Dawley albino rat assessed as protection against maximal electroshock-induced seizures at 30 mg/kg, po after 1 hr; assay type: functional, organism-based; parameters: dose 30 mg/kg; summary of the method: as §2
Rattus norvegicus [15] = test: Anticonvulsant activity in Sprague-Dawley albino rat assessed as protection against maximal electroshock-induced seizures at 30 mg/kg, po after 2 hrs; assay type: functional, organism-based; parameters: dose 30 mg/kg; summary of the method: as §2
Rattus norvegicus [16] = test: Anticonvulsant activity in Sprague-Dawley albino rat assessed as protection against maximal electroshock-induced seizures at 30 mg/kg, po after 4 hrs; assay type: functional, organism-based; parameters: dose 30 mg/kg; summary of the method: as §2
Rattus norvegicus [17] = test: Anticonvulsant activity in Sprague-Dawley albino rat assessed as protection against subcutaneous pentylenetetrazole-induced seizures at 50 mg/kg, po after 0.25 hrs; assay type: functional, organism-based; parameters: dose 50 mg/kg; summary of the method: as §2
Rattus norvegicus [18] = test: Anticonvulsant activity in Sprague-Dawley albino rat assessed as protection against subcutaneous pentylenetetrazole-induced seizures at 50 mg/kg, po after 0.5 hrs; assay type: functional, organism-based; parameters: dose 50 mg/kg; summary of the method: as §2
Rattus norvegicus [19] = test: Anticonvulsant activity in Sprague-Dawley albino rat assessed as protection against subcutaneous pentylenetetrazole-induced seizures at 50 mg/kg, po after 1 hr; assay type: functional, organism-based; parameters: dose 50 mg/kg; summary of the method: as §2
Rattus norvegicus [20] = test: Anticonvulsant activity in Sprague-Dawley albino rat assessed as protection against subcutaneous pentylenetetrazole-induced seizures at 50 mg/kg, po after 2 hrs; assay type: functional, organism-based; parameters: dose 50 mg/kg; summary of the method: as §2
Rattus norvegicus [21] = test: Anticonvulsant activity in Sprague-Dawley albino rat assessed as protection against subcutaneous pentylenetetrazole-induced seizures at 50 mg/kg, po after 4 hrs; assay type: functional, organism-based; parameters: dose 50 mg/kg; summary of the method: as §2
Rattus norvegicus [22] = test: Neurotoxicity in Sprague-Dawley albino rat assessed as minimal motor impairment at 30 mg/kg, po after 0.25 hrs by rotorod test; assay type: toxicity, organism-based; parameters: dose 30 mg/kg, route oral; conditions: in vivo; summary of the method: as §2
Rattus norvegicus [23] = test: Neurotoxicity in Sprague-Dawley albino rat assessed as minimal motor impairment at 30 mg/kg, po after 0.5 hrs by rotorod test; assay type: toxicity, organism-based; parameters: dose 30 mg/kg, route oral; conditions: in vivo; summary of the method: as §2
Rattus norvegicus [24] = test: Neurotoxicity in Sprague-Dawley albino rat assessed as minimal motor impairment at 30 mg/kg, po after 1 hr by rotorod test; assay type: toxicity, organism-based; parameters: dose 30 mg/kg, route oral; conditions: in vivo; summary of the method: as §2
Rattus norvegicus [25] = test: Neurotoxicity in Sprague-Dawley albino rat assessed as minimal motor impairment at 30 mg/kg, po after 4 hrs by rotorod test; assay type: toxicity, organism-based; parameters: dose 30 mg/kg, route oral; conditions: in vivo
Summary of the method: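 Male Sprague-Dawley albino rats (100–150 g), groups of 4, dosed orally with a suspension in 0.5% methylcellulose/water. Neurotoxicity was scored as minimal motor impairment on the rotorod at 0.25, 0.5, 1 and 4 h. Results are reported as animals showing toxicity per animals tested.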

Rattus norvegicus [26] = test: Anticonvulsant activity in po dosed Sprague-Dawley albino rat assessed as protection against subcutaneous pentylenetetrazole-induced seizures after 0.25 hrs; assay type: functional
Rattus norvegicus [27] = species: Rattus norvegicus; test: Selectivity ratio of Ki for adenosine A1 receptor in rat brain cortical membrane to Ki for adenosine A2A receptor in rat brain striatal membrane; assay type: cell membranes
Summary of the method: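 Ki ratios from radioligand competition binding. Rat A1 used brain cortical membranes and rat A2A used brain striatal membranes. Human A1 and A2A used membranes of CHO cells expressing the receptors. A1 radioligand [³H]CCPA; A2A radioligand [³H]MSX-2. Potent compounds were tested at 6–7 concentrations spanning 3 orders of magnitude.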

Adenosine receptor A2a = Adenosine receptor A2a (Rattus norvegicus, UniProt P30543); test: Displacement of [3H]MSX-2 from adenosine A2A receptor in rat brain striatal membrane; assay type: cell membranes
Adenosine receptor A1 = target: T1, Adenosine receptor A1 (Rattus norvegicus, UniProt P25099); test: Displacement of [3H]CCPA from adenosine A1 receptor in rat brain cortical membrane; assay type: cell membranes
T1 sequence (P25099 whole entry): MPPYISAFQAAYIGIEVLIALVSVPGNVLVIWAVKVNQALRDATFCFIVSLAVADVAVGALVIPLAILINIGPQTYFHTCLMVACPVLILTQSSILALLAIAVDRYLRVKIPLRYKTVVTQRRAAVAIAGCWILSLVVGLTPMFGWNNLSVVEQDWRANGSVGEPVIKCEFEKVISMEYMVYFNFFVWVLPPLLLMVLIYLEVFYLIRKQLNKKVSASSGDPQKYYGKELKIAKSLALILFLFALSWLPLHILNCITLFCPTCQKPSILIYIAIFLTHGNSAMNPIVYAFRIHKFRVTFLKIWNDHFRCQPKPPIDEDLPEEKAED

Rattus norvegicus [28] = test: Toxicity in Sprague-Dawley albino rat assessed as mortality following continuous seizures at 50 mg/kg, po after 0.25 hrs; assay type: organism-based; parameters: dose 50 mg/kg, route oral; conditions: in vivo
Summary of the method: (§3)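 Male Sprague-Dawley albino rats (100–150 g), in groups of 4, were given an oral suspension in 0.5% methylcellulose/water. The event recorded was death following continuous seizures, given as animals affected per animals tested.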

Rattus norvegicus [29] = test: Toxicity in Sprague-Dawley albino rat assessed as mortality following continuous seizures at 50 mg/kg, po after 0.5 hrs; assay type: organism-based; parameters: dose 50 mg/kg, route oral; conditions: in vivo; summary of the method: as §3
Rattus norvegicus [30] = test: Toxicity in Sprague-Dawley albino rat assessed as mortality following continuous seizures at 50 mg/kg, po after 1 hr; assay type: organism-based; parameters: dose 50 mg/kg, route oral; conditions: in vivo; summary of the method: as §3
Rattus norvegicus [31] = test: Toxicity in Sprague-Dawley albino rat assessed as mortality following continuous seizures at 50 mg/kg, po after 4 hrs; assay type: organism-based; parameters: dose 50 mg/kg, route oral; conditions: in vivo; summary of the method: as §3
Mus musculus [32] = test: Anticonvulsant activity in F1 albino mouse assessed as protection against subcutaneous pentylenetetrazole-induced seizures at 300 mg/kg, ip after 0.25 hrs; assay type: functional, organism-based; parameters: dose 300 mg/kg; summary of the method: as §1
Mus musculus [33] = test: Anticonvulsant activity in F1 albino mouse assessed as protection against subcutaneous pentylenetetrazole-induced seizures at 100 mg/kg, ip after 0.5 hrs; assay type: functional, organism-based; parameters: dose 100 mg/kg; summary of the method: as §1
Mus musculus [34] = test: Anticonvulsant activity in F1 albino mouse assessed as protection against subcutaneous pentylenetetrazole-induced seizures at 300 mg/kg, ip after 1 hr; assay type: functional, organism-based; parameters: dose 300 mg/kg; summary of the method: as §1
Rattus norvegicus [35] = test: Toxicity in Sprague-Dawley albino rat assessed as mortality following continuous seizures at >100 mg/kg, po; assay type: organism-based; conditions: in vivo
Rattus norvegicus [36] = test: Anticonvulsant activity in po dosed Sprague-Dawley albino rat assessed as protection against maximal electroshock-induced seizures; assay type: functional
Rattus norvegicus [37] = test: Anticonvulsant activity in po dosed Sprague-Dawley albino rat assessed as protection against subcutaneous pentylenetetrazole-induced seizures; assay type: functional

Chain of Adenosine receptor A2a (P30543 whole entry): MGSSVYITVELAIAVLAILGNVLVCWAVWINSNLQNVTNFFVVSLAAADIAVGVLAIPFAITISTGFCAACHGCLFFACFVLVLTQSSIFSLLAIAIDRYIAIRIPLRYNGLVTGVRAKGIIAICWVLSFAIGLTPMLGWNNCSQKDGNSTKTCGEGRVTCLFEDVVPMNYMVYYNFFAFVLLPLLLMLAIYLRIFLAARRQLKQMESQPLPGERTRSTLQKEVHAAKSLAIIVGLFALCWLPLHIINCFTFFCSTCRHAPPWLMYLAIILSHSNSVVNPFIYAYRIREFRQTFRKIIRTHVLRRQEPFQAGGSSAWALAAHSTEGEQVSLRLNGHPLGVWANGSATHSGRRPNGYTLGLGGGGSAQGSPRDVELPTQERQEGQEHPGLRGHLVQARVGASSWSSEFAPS

Structure (SMILES) | Activity (Mus musculus [1]) | Activity (Mus musculus [2]) | Activity (Mus musculus [3]) | Activity (Mus musculus [4]) | Activity (Mus musculus [8]) | Activity (Mus musculus [9]) | Activity (Mus musculus [10]) | Activity (Mus musculus [11]) | Activity (Mus musculus [12]) | Activity (Rattus norvegicus [13]) | Activity (Rattus norvegicus [14]) | Activity (Rattus norvegicus [15]) | Activity (Rattus norvegicus [16]) | Activity (Rattus norvegicus [17]) | Activity (Rattus norvegicus [22]) | Activity (Rattus norvegicus [23]) | Activity (Rattus norvegicus [24]) | Activity (Rattus norvegicus [25]) | Ratio Ki (Rattus norvegicus [27]) | Ki (Adenosine receptor A2a) [µM] | also measured
Cn1c(=O)c2c(nc3n2CCCN3CC2CCCCC2)n(C)c1=O | inactive | inactive | inactive | inactive | inactive | Non-toxic | Non-toxic | Non-toxic | Non-toxic | inactive | inactive | inactive | inactive | Active | Non-toxic | Non-toxic | Non-toxic | Non-toxic | 4 | 0.61 | Activity (Mus musculus [5]): Active; Activity (Mus musculus [6]): Active; Activity (Mus musculus [7]): inactive; Activity (Rattus norvegicus [18]): Active; Activity (Rattus norvegicus [19]): Active; Activity (Rattus norvegicus [20]): inactive; Activity (Rattus norvegicus [21]): Active; ED50 (Rattus norvegicus [26]): > 200 mg/kg; Ki (Adenosine receptor A1): 2.49 µM
CC1CCC(N2CCCCn3c2nc2c3c(=O)n(C)c(=O)n2C)CC1 (mixture of isomers) | inactive | inactive | inactive | inactive | inactive | Non-toxic | Non-toxic | Non-toxic | Non-toxic | inactive | inactive | inactive | inactive | inactive | Non-toxic | Non-toxic | Non-toxic | Non-toxic | 4 | 0.83 | Activity (Mus musculus [5]): Active; Activity (Mus musculus [6]): Active; Activity (Mus musculus [7]): Active; Activity (Rattus norvegicus [20]): inactive; Activity (Rattus norvegicus [28]): Toxic; Activity (Rattus norvegicus [29]): Toxic; Activity (Rattus norvegicus [30]): Toxic; Activity (Rattus norvegicus [31]): Toxic; Ki (Adenosine receptor A1): 3.44 µM
Cn1c(=O)c2c(nc3n2CCCCN3CC2CCCCC2)n(C)c1=O | inactive | Active | inactive | inactive | inactive | Non-toxic | Non-toxic | Non-toxic | Non-toxic | inactive | inactive | inactive | inactive | inactive | Non-toxic | Non-toxic | Non-toxic | Non-toxic | 1 | 3.5 | Activity (Mus musculus [32]): inactive; Activity (Mus musculus [33]): Active; Activity (Mus musculus [34]): inactive; Activity (Rattus norvegicus [18]): Active; Activity (Rattus norvegicus [19]): inactive; Activity (Rattus norvegicus [21]): inactive; Activity (Rattus norvegicus [35]): Toxic; ED50 (Rattus norvegicus [36]): > 250 mg/kg; ED50 (Rattus norvegicus [37]): > 100 mg/kg; Ki (Adenosine receptor A1): 5.18 µM
